What is called IC50 is the concentration at which inhibition is half-maximal.

Results on 29 compounds are retold here after ChEMBL document CHEMBL3425481, “Design, synthesis and anticancer activity of matrine-1H-1,2,3-triazole-chalcone conjugates” (Bioorg Med Chem Lett, 2015).

Bounds are passed on as bounds.

The test system of one test is HeLa. Description: Antiproliferative activity against human HeLa cells assessed as inhibition of cell proliferation incubated for 48 hrs by CCK8 assay. The class given is functional, cell-based. An outline of the steps:
(§1)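 Human A549 lung, Hela cervical, Bel-7402 hepatocellular and MCF-7 breast cancer cells, plus mouse embryo fibroblast NIH3T3, tested for anti-proliferative activity by CCK-8 assay. For the matrine combination tests, the chalcone and matrine were used at a 1:1 molar ratio; values given as IC50.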
Background: Tetrazolium dyes change colour on reduction, which living cells bring about.

In the next test the test system is MCF7. Description: Antiproliferative activity against human MCF7 cells assessed as inhibition of cell proliferation incubated for 48 hrs by CCK8 assay. The class given is functional, cell-based. To be noted: MCF7, 48 h. Put shortly:
as §1

A short description of test [1]: Antiproliferative activity against mouse NIH/3T3 cells assessed as inhibition of cell proliferation incubated for 48 hrs by CCK8 assay. The class given is cell-based. Conditions: NIH3T3, 48 h. Put shortly: as §1
A further test deals with A549. Description: Antiproliferative activity against human A549 cells assessed as inhibition of cell proliferation incubated for 48 hrs by CCK8 assay. The class given is functional, cell-based. To be noted: A549, 48 h. Put shortly: as §1
A short description of test [2]: Antiproliferative activity against human Bel7402 cells assessed as inhibition of cell proliferation incubated for 48 hrs by CCK8 assay. Type of test: functional, cell-based. To be noted: Bel-7402, 48 h. Put shortly: as §1

Turning to `O=C(/C=C/c1cccc(C(F)(F)F)c1)c1ccc(OCc2cn([C@H]3CC(=O)N4C[C@@H]5CCCN6CCC[C@@H]([C@H]56)[C@H]4C3)nn2)cc1O`, the IC50 was 12.7 µM with HeLa; 8.87 µM with MCF7; 34.8 µM in test [1]; 8.18 µM in the test with A549; 12.1 µM in test [2].

For `COc1ccc(/C=C/C(=O)c2ccc(OCc3cn([C@H]4CC(=O)N5C[C@@H]6CCCN7CCC[C@@H]([C@H]67)[C@H]5C4)nn3)cc2)cc1`, the figures for the IC50 (with HeLa; in test [1]; with A549) were above 50 µM, 23.1 µM and above 50 µM, respectively.

With `C#CCOc1ccc(C(=O)/C=C/c2ccccc2)cc1`, the IC50 is above 50 µM in the test on HeLa, above 50 µM in the test with MCF7, 72.9 µM in test [1] and above 50 µM with A549.

On to `O=C(/C=C/c1ccc(Br)cc1)c1ccc(OCc2cn([C@H]3CC(=O)N4C[C@@H]5CCCN6CCC[C@@H]([C@H]56)[C@H]4C3)nn2)cc1`, for which the concentration for half-maximal inhibition (IC50) in the test on HeLa was found to be 17.1 µM; in the test with MCF7 it was 22.7 µM; in test [1], 30.9 µM; in the test on A549, 24.5 µM; in test [2], 22.7 µM.

Turning to `O=C(/C=C/c1ccccc1)c1ccc(OCc2cn([C@H]3CC(=O)N4C[C@@H]5CCCN6CCC[C@@H]([C@H]56)[C@H]4C3)nn2)cc1O`, the IC50 in the test with HeLa was 17.3 µM; with MCF7, 12 µM; in test [1], above 100 µM; in the test with A549 it was 16.8 µM; in test [2] it was 17.3 µM.

`C#CCOc1ccc(C(=O)/C=C/c2ccc(Cl)c(Cl)c2)c(O)c1`: the IC50 is above 50 µM in the test with HeLa, above 50 µM in the test on MCF7, 94.7 µM in test [1] and above 50 µM in the test with A549.

In the case of `O=C(/C=C/c1ccc(Cl)c(Cl)c1)c1ccc(OCc2cn([C@H]3CC(=O)N4C[C@@H]5CCCN6CCC[C@@H]([C@H]56)[C@H]4C3)nn2)cc1`, the half-maximal inhibitory concentration (IC50) with HeLa was 11.4 µM; in the test with MCF7 it was 13.3 µM; in test [1], 19.4 µM; with A549, 8.72 µM; in test [2] it was 11.9 µM.

Turning to `O=c1[nH]cc(F)c(=O)[nH]1` [FLUOROURACIL], the half-maximal inhibitory concentration (IC50) with HeLa was found to be 8.93 µM; in the test on MCF7 it was 9.56 µM; in test [1], 22.4 µM; with A549 it was 40.4 µM; in test [2], 19.9 µM.

As for `CC(C)(C)c1ccc(/C=C/C(=O)c2ccc(OCc3cn([C@H]4CC(=O)N5C[C@@H]6CCCN7CCC[C@@H]([C@H]67)[C@H]5C4)nn3)cc2O)cc1`, the 50% inhibitory concentration (IC50) with HeLa came out at 36.3 µM; in test [1], 20.4 µM; in the test with A549 it was 36.5 µM.

Consider `O=C(/C=C/c1ccc(Cl)cc1)c1ccc(OCc2cn([C@H]3CC(=O)N4C[C@@H]5CCCN6CCC[C@@H]([C@H]56)[C@H]4C3)nn2)cc1`, for which the IC50 stood at 19.3 µM in the test with HeLa; 14.3 µM in the test with MCF7; 31.3 µM in test [1]; 18.9 µM with A549; 21.2 µM in test [2].

With `Cc1ccc(/C=C/C(=O)c2ccc(OCc3cn([C@H]4CC(=O)N5C[C@@H]6CCCN7CCC[C@@H]([C@H]67)[C@H]5C4)nn3)cc2O)cc1`, the IC50 with HeLa was above 50 µM; in test [1], 20.9 µM; in the test on A549 it was above 50 µM.

Regarding `O=C(/C=C/c1ccc(OC(F)F)cc1)c1ccc(OCc2cn([C@H]3CC(=O)N4C[C@@H]5CCCN6CCC[C@@H]([C@H]56)[C@H]4C3)nn2)cc1`, the IC50 with HeLa is above 50 µM; in test [1] it was 27.3 µM; with A549, above 50 µM.

Turning to `O=C(/C=C/c1ccc(Cl)cc1)c1ccc(OCc2cn([C@H]3CC(=O)N4C[C@@H]5CCCN6CCC[C@@H]([C@H]56)[C@H]4C3)nn2)cc1O`, the IC50 with HeLa turned out to be 10.7 µM; with MCF7 it was 12.7 µM; in test [1], 75.2 µM; with A549 it was 15.6 µM; in test [2], 14.7 µM.

As to `COc1ccc(/C=C/C(=O)c2ccc(OCc3cn([C@H]4CC(=O)N5C[C@@H]6CCCN7CCC[C@@H]([C@H]67)[C@H]5C4)nn3)cc2O)cc1OC`, the figures for the IC50 (in the test with HeLa; in test [1]; with A549) were above 50 µM, 13.3 µM and above 50 µM, respectively.

Take `O=C(/C=C/c1ccc(F)cc1)c1ccc(OCc2cn([C@H]3CC(=O)N4C[C@@H]5CCCN6CCC[C@@H]([C@H]56)[C@H]4C3)nn2)cc1O`: the IC50 was 19.8 µM in the test with HeLa; 5.71 µM in the test on MCF7; 36.1 µM in test [1]; 18.3 µM with A549; 9.02 µM in test [2].

In the case of `O=C(/C=C/c1ccc(F)cc1)c1ccc(OCc2cn([C@H]3CC(=O)N4C[C@@H]5CCCN6CCC[C@@H]([C@H]56)[C@H]4C3)nn2)cc1`, the IC50 in the test on HeLa stood at 18.7 µM; in the test with MCF7, 26.9 µM; in test [1], 39.8 µM; in the test on A549, 18.7 µM; in test [2], 22.2 µM.

Consider `O=C(/C=C/c1cccc(Cl)c1)c1ccc(OCc2cn([C@H]3CC(=O)N4C[C@@H]5CCCN6CCC[C@@H]([C@H]56)[C@H]4C3)nn2)cc1`, for which the IC50 was 15.2 µM in the test with HeLa; 10.2 µM in the test with MCF7; 38.1 µM in test [1]; 11.9 µM with A549; 13.7 µM in test [2].

As for `CC(=O)c1ccc(OCc2cn([C@H]3CC(=O)N4C[C@@H]5CCCN6CCC[C@@H]([C@H]56)[C@H]4C3)nn2)cc1`, the 50% inhibitory concentration (IC50) in the test with HeLa is above 50 µM; with MCF7 it was above 50 µM; in test [1] it was 42.9 µM; in the test with A549, above 50 µM; in test [2], above 50 µM.

Turning to `O=C(/C=C/c1ccc([N+](=O)[O-])cc1)c1ccc(OCc2cn([C@H]3CC(=O)N4C[C@@H]5CCCN6CCC[C@@H]([C@H]56)[C@H]4C3)nn2)cc1`, the 50% inhibitory concentration (IC50) in the test with HeLa was 6.06 µM; in the test with MCF7, 11.5 µM; in test [1], 35.7 µM; in the test with A549, 14.5 µM; in test [2], 16.2 µM.

For `C#CCOc1ccc(C(=O)/C=C/c2cccc(Cl)c2)c(O)c1`, the IC50 in the test on HeLa was above 50 µM; in the test with MCF7 it was above 50 µM; in test [1] it was 79.5 µM; with A549, above 50 µM.

Regarding `COc1cc(/C=C/C(=O)c2ccc(OCc3cn([C@H]4CC(=O)N5C[C@@H]6CCCN7CCC[C@@H]([C@H]67)[C@H]5C4)nn3)cc2O)cc(OC)c1OC`, the results for the IC50 (in the test with HeLa; in test [1]; in the test with A549) were above 50 µM, 15.2 µM and above 50 µM, respectively.

Turning to `C#CCOc1ccc(C(=O)/C=C/c2ccc(Cl)c(Cl)c2)cc1`, the IC50 is above 50 µM with HeLa, above 50 µM with MCF7, 61.8 µM in test [1] and above 50 µM in the test with A549.

Turning to `O=C(/C=C/c1ccccc1)c1ccc(OCc2cn([C@H]3CC(=O)N4C[C@@H]5CCCN6CCC[C@@H]([C@H]56)[C@H]4C3)nn2)cc1`, the half-inhibitory concentration (IC50) in the test with HeLa stood at 25.4 µM; in the test on MCF7 it was 17.2 µM; in test [1] it was 19.4 µM; with A549, 32.2 µM; in test [2] it was 20.7 µM.

`Cc1ccc(/C=C/C(=O)c2ccc(OCc3cn([C@H]4CC(=O)N5C[C@@H]6CCCN7CCC[C@@H]([C@H]67)[C@H]5C4)nn3)cc2)cc1`: the IC50 turned out to be 19.9 µM with HeLa; 26.8 µM in the test on MCF7; 14.8 µM in test [1]; 32.4 µM in the test on A549; 35.6 µM in test [2].

`COc1ccc(/C=C/C(=O)c2ccc(OCc3cn([C@H]4CC(=O)N5C[C@@H]6CCCN7CCC[C@@H]([C@H]67)[C@H]5C4)nn3)cc2)cc1OC`: the results for the IC50 (in the test on HeLa; in test [1]; in the test on A549) were above 50 µM, 41.1 µM and above 50 µM, respectively.

In the case of `CC(=O)c1ccc(OCc2cn([C@H]3CC(=O)N4C[C@@H]5CCCN6CCC[C@@H]([C@H]56)[C@H]4C3)nn2)cc1O`, the IC50 in the test on HeLa was above 50 µM; in the test with MCF7, above 50 µM; in test [1], 61.8 µM; in the test with A549, above 50 µM; in test [2] it was above 50 µM.

With `O=C(/C=C/c1ccccc1Cl)c1ccc(OCc2cn([C@H]3CC(=O)N4C[C@@H]5CCCN6CCC[C@@H]([C@H]56)[C@H]4C3)nn2)cc1`, the IC50 in the test on HeLa turned out to be 13.5 µM; with MCF7 it was 23.8 µM; in test [1] it was 88 µM; in the test with A549, 14.2 µM; in test [2], 21.8 µM.

On to `COc1ccc(/C=C/C(=O)c2ccc(OCc3cn([C@H]4CC(=O)N5C[C@@H]6CCCN7CCC[C@@H]([C@H]67)[C@H]5C4)nn3)cc2O)cc1`, for which the IC50 in the test with HeLa was above 50 µM; with MCF7 it was above 50 µM; in test [1], 29.6 µM; with A549, above 50 µM; in test [2] it was above 50 µM.

`O=C(/C=C/c1ccc(Cl)c(Cl)c1)c1ccc(OCc2cn([C@H]3CC(=O)N4C[C@@H]5CCCN6CCC[C@@H]([C@H]56)[C@H]4C3)nn2)cc1O`: the IC50 with HeLa amounted to 6.63 µM; with MCF7 it was 7.03 µM; in test [1] it was 48.3 µM; with A549 it was 8.08 µM; in test [2], 12.4 µM.
